Compound activity as filed in PubChem.
CSC inhib – cancer stem cell inhibition | inhibition, % at 7.5 µM | actives 1.1% (n = 300,000) | cancer stem cell-like cells viability, luminescence | AID 2717; in the data active = inhibition above about 75%; inconclusive = no clear call, values can overlap the other calls; tested in HMLE shEcad cells
T cruzi repl – blocks replication of Trypanosoma cruzi | T. cruzi beta-gal in NIH3T3, luminescence, 90 h | inhibition, % (no concentration beside the values) | actives 1.4% (n = 300,000) | AID 1885;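 active = mean inhibition across valid replicates above about 55%, limit read from the data; inconclusive = mean below that limit but half or more replicates reach it; inactive = mean below it, under half of replicates reach it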;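 also: signal also drops with host cell toxicity which is not excluded here; 0% = plate median of DMSO wells and 100% = zero luminescence signal; higher percent means less beta-gal luminescence so fewer parasites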
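Assay system: NIH/3T3 fibroblasts plus reporter T. cruzi. Amount: NIH/3T3 cells, 5,000 per well. Buffer or medium: DMEM, 2% fetal bovine serum. Doses: compound pinned at 50 nL/well, DMSO. Schedule: ≥90 h infection period, 3 h prior cell attachment. Signal: luminescent β-galactosidase signal after 60 min lysis. Read-out: parasite load inhibition, %.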
Beta cell apopt – blocks beta cell apoptosis. INS-1E cytokine-induced death, ATP luminescence, 48 h; percent of positive-control rescue, neutral wells zero. actives 0.8% (n = 300,000). protection from apoptosis, % (no concentration beside the values). AID 435005;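 active = Every replicate reaches about 75%, or at least half do and their mean reaches it too, limit read from the data; inconclusive = At least half of replicates reach the limit but their mean does not; inactive = Under half of replicates reach the limit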;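 also: 0% = cytokine-treated negative control wells and 100% = positive control rescue; higher means more ATP so stronger rescue from cytokine killing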
UPR CHOP act – activators of apoptotic arm of unfolded protein response (CHOP); CHO-CHOP luciferase reporter, UPR activation, luminescence; percent of tunicamycin response over DMSO baseline; activation, % at 10 µM; actives 0.34% (n = 330,000);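 active = at 10 µM dose, activation of 40% or more, normalized to positive control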;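 also: 100% = tunicamycin at 10 µg/mL and 0% = DMSO alone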
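Material: CHO-CHOP cells, stable luciferase reporter of PERK-eIF2a-CHOP signalling; quantity: 500 reporter cells seeded per well; buffer or medium: F12 medium containing 10% fetal bovine serum; compound: one dose, 10 µM in 0.5% DMSO; incubation: 6 h compound treatment, 37 °C; measured by: Steady-Glo luciferase luminescence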
Mdm2-MdmX inh – disrupts the human Mdm2-MdmX interaction; AID 485346; actives 3% (n = 330,000); SaOS-2 split-luciferase Mdm2/MdmX complementation, luminescence; inhibition, % at 8 µM;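 active = inhibition of at least 50% at 8 µM in the primary screen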
Target sequence (O15151 whole entry, looked up): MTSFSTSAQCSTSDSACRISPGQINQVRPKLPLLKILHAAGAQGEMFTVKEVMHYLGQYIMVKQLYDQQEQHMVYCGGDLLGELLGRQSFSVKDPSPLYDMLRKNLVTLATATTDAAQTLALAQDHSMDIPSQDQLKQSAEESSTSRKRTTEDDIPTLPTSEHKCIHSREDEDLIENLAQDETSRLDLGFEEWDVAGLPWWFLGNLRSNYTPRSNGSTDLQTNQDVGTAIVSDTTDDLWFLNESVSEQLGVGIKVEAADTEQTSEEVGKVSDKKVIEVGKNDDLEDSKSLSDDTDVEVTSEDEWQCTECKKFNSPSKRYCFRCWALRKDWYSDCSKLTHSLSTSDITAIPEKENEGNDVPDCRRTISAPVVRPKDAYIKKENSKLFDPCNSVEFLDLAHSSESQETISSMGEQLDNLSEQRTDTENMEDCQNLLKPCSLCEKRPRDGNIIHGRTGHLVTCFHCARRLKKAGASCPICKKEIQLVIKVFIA
Target sequence (Q00987 whole entry, looked up): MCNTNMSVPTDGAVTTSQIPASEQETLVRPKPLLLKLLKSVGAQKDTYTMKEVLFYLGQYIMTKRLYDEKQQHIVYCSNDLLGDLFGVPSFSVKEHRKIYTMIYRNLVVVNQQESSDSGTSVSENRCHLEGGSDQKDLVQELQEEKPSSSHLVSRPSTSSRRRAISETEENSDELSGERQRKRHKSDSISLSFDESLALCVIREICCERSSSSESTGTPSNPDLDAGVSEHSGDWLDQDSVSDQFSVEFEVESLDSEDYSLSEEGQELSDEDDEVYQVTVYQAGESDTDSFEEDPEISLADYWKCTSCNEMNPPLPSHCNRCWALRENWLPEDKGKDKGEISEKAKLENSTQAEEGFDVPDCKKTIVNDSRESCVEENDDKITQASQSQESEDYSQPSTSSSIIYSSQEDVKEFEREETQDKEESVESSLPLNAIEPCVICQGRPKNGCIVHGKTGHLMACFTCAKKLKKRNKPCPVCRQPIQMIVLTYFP
XBP1 UPR activ – activators of adaptive arm of unfolded protein response (XBP1). CHO-XBP1 luciferase reporter, IRE1-XBP1 UPR activation, luminescence; percent of tunicamycin response, DMSO as zero. actives 0.33% (n = 330,000). activation, % at 20 µM;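 active = versus positive control, 20 µM dose yields 30% or more activation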;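 also: 100% = tunicamycin at 10 µg/mL and 0% = DMSO only wells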
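Test system: CHO-XBP1 luciferase reporter cells | Buffer or medium: Serum-containing F12 medium, 10% FBS | Schedule: 6 h compound exposure at 37 °C, 5% CO2 | Detection: Steady-Glo luciferase glow luminescence, 10 min after reagent addition | Read-out basis: Activation, % of tunicamycin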
Mdm2-MdmX conf – confirmation of human Mdm2/MdmX interaction inhibitors; shares compounds with Mdm2-MdmX inh; Mdm2-MdmX binding, luminescent assay; inhibition, % at 8 µM; actives 55% (n = 10,000); AID 489028; in the data active = inhibition above about 40%
Full FLuc ctr – full-length luciferase inhibition in Mdm2/MdmX counter-screen; shares compounds with Mdm2-MdmX inh; SaOS-2 full-length luciferase counterscreen, luminescence; inhibition, % at 8 µM; actives 77% (n = 6,200);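 active = mean inhibition at 8 µM reaching about 37%, which flags the compound as non-specific, limit read from the data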;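 also: p53-null SaOS-2 cells with luciferase driven by a doxycycline-inducible promoter; compound on cells about two nights before reading with doxycycline added after day one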
Starred values were filed as active, the others as inactive; ? = inconclusive; · = no result shown. This is a sample that favours compounds with a hit; in the whole collection about 5% have one here.

SMILES	CSC inhib	T cruzi repl	Beta cell apopt	UPR CHOP act	Mdm2-MdmX inh	XBP1 UPR activ	Mdm2-MdmX conf	Full FLuc ctr
O=C(CCl)Nc1cccc(Oc2ccccc2)c1	-8.0	56.2*	-7.8	7.0	94.2*	-5.0	21.1	·
CCOC(=O)NC(=O)CSc1nc(C)cc(C(F)(F)F)c1C#N	-3.0	0.2	-12.6	3.1	58.9*	1.7	14.8	·
Fc1ccc(NC(=S)Nc2ccc(F)c(Cl)c2)cc1Cl	1.6	35.3	37.4	2.6	64.5*	1.3	28.4	·
CCOc1ccc(C(=O)Nc2cccc(C(=O)O)c2)cc1Cl	0.8	10.5	·	-7.1	-86.3	-9.2	·	·
O=c1c2ccccc2nc(-c2ccc(Cl)c(Cl)c2)n1O	-0.2	3.2	40.3	0.8	81.9*	-0.3	64.2*	26.8
CCOc1ccccc1NC(=O)c1sc2nc(C)nc(N3CCOCC3)c2c1C	-7.6	10.5	-10.3	2.4	-15.8	-0.2	·	·
Cn1c(=O)n(C)c2cc(NC(=O)c3cc4ccccc4o3)ccc21	1.9	-6.5	0.7	10.0	51.2*	7.5	-9.8	·
O=C(Cc1ccc(S(=O)(=O)N2CCOCC2)s1)Nc1ccccc1Br	13.1	3.7	0.3	-1.5	66.0*	-0.7	0.2	·
O=C(/C=C/c1cccc([N+](=O)[O-])c1)NCc1cccnc1	·	4.8	-4.1	-3.6	23.9	-3.8	·	·
O=C(CCN1CCN(C(c2ccccc2)c2ccccc2)CC1)N/N=C/c1ccc(O)cc1O	·	1.1	-8.9	-1.5	60.4*	-1.1	68.6*	36.5*
CC12CC(c3ccccc3O1)N(C(=O)c1ccco1)C(=S)N2c1ccc(F)cc1 (stereo not drawn)	14.0	-1.2	-1.3	1.2	50.8*	1.7	30.2	·
COc1ccc2ccc(OC)c(/C=N/n3cnnc3)c2c1	-3.1	1.1	-0.5	2.0	39.0	-3.2	·	·
Cn1nc(-c2ccc(N3CCCCC3)c(NC(=O)c3ccco3)c2)c2ccccc2c1=O	25.3	66.0*	17.2	3.7	88.0*	16.9	43.5*	40.9*
COc1ccc(-c2c(C#Cc3ccc(N(C)C)cc3)c3ccccc3n2C)cc1	·	·	6.5	2.8	52.5*	3.9	9.3	·
COCCNC(=O)c1c[nH]c2ccc(S(=O)(=O)N3CCC4(CC3)OCCO4)cc2c1=O	·	-4.2	·	·	·	·	·	·
CC(=O)Nc1sc(C)c(C)c1C(=O)OCC(=O)NC(C)c1ccccc1 (stereo not drawn)	·	·	·	2.3	20.1	-1.0	·	·
CC1=NN(c2ccccc2)C(=O)C1N=Nc1ccc(C)cc1 (stereo not drawn)	-12.2	2.2	-13.1	-1.8	-24.4	2.5	·	·
Cc1cc(N/N=C/c2ccccc2O)nc(N2CCOCC2)n1	1.0	1.4	-7.1	5.3	25.9	3.1	·	·
COC(=O)Cn1c2ccc(C)cc2c2nc3ccccc3nc21	·	-7.2	·	2.1	-2.3	11.1	·	·
CCc1ccc2c(c1)C1(NN=C(c3ccc(C)cc3)S1)C(=O)N2 (stereo not drawn)	9.2	?	49.8	2.3	74.3*	1.4	67.8*	63.2*
CCCCn1c(NC(=O)c2ccco2)c(S(=O)(=O)c2ccc(C)cc2)c2nc3ccccc3nc21	·	11.5	·	·	·	·	·	·
Cc1c(-c2ccccc2)oc2c(C(=O)N3CCN(c4ccc([N+](=O)[O-])cc4)CC3)cccc2c1=O	·	16.7	0.2	0.8	66.8*	-3.6	77.4*	50.8*
CCn1c(NC(=O)c2ccc(COc3ccc(C)cc3[N+](=O)[O-])o2)nc2ccccc21	30.0	42.8	20.8	-0.7	59.1*	-0.5	41.5*	93.6*
CCn1cc(C(=O)NCCCN2CCCC2)c(=O)c2cc(S(=O)(=O)N3CCc4ccccc4C3)ccc21	9.0	3.2	1.6	-1.6	26.2	1.0	·	·
N/C(=N\OC(=O)C12CC3CC(CC(C3)C1)C2)c1ccccn1	2.6	8.6	0.3	6.8	43.9	3.9	·	·
SMILES	CSC inhib	T cruzi repl	Beta cell apopt	UPR CHOP act	Mdm2-MdmX inh	XBP1 UPR activ	Mdm2-MdmX conf	Full FLuc ctr
COc1ccc(-n2c(-c3ccc(Br)cc3)c[n+]3c2CCc2ccccc2-3)cc1	7.1	59.6*	104.3*	-1.1	50.8*	-1.6	53.8*	60.6*
Nc1c(C(=O)Nc2ccc3c(c2)OCCO3)nnn1Cc1ccc(Br)cc1	-11.2	5.1	0.2	8.1	-93.8	9.3	·	·
COc1ccc(C(=O)N(C)Cc2cnn(Cc3ccccc3)c2)cc1S(=O)(=O)N1CCOCC1	44.6	·	14.2	-1.0	45.3	0.5	·	·
COc1cc(NC(=O)c2cc3c(C)nc4ccccc4c3o2)cc(OC)c1OC	1.3	-3.3	8.0	2.0	59.1*	-1.5	28.9	·
COc1cc(NC(=O)c2cccs2)c(C(=O)OCC(=O)NCc2ccccc2)cc1OC	51.8	-3.9	41.3	-1.4	58.0*	4.5	15.9	·
Cc1ccc(-n2c3nc(=O)[nH]c(=O)c-3cc3cc([N+](=O)[O-])ccc32)cc1	8.0	5.8	7.8	3.4	58.4*	2.3	45.8*	37.9*
O=C(Nc1ccc(-c2ccccc2)cc1)c1ccc2c(c1)S(=O)(=O)c1ccccc1C2=O	12.3	-8.3	-0.5	-1.2	43.0	-3.0	·	·
COc1ccc(-c2nnc(N3CCCCC3)c3ccccc23)cc1	5.2	4.5	6.7	-1.4	22.5	-1.5	·	·
CCCCCOc1ccc(Br)cc1/C(C)=N/NC1=NCCN1	-3.1	54.8*	45.4	2.5	85.7*	16.4	67.2*	62.6*
O=C(COc1ccccc1[N+](=O)[O-])N(Cc1ccco1)C1CCS(=O)(=O)C1 (stereo not drawn)	-11.0	-5.5	0.8	-0.3	7.3	-6.8	·	·
O=C(NNC(=O)c1ccccc1C(F)(F)F)c1csc(N2CCOCC2)n1	-6.7	-6.6	-20.0	0.7	5.8	-2.9	·	·
CCOC(=O)/C(C#N)=C/C1=C(N2CCCC2)CC(C)(CC)OC1 (stereo not drawn)	-13.0	-5.2	-2.7	-1.9	15.8	-5.2	·	·
CS(=O)(=O)c1nc(-c2cccs2)cc(C(F)(F)F)n1	100.2*	77.2*	91.1*	-9.6	100.3*	-7.1	98.7*	1.0
COc1ccc(C(NC(=O)c2c(F)c(F)c(F)c(F)c2F)c2ccccc2)cc1 (stereo not drawn)	48.3	-9.9	3.0	0.0	77.4*	-3.0	-0.9	·
Cc1[nH]nc(-c2ccc(OCc3cnn(-c4ccccc4)c3)c(C)c2O)c1Oc1ccccc1	8.7	11.9	7.3	-0.5	55.8*	29.9	50.9*	52.7*
Cc1nc(CC(=O)Nc2nccs2)cs1	-1.4	0.8	-8.8	0.2	21.8	-1.0	·	·
CC(=O)Nc1ccc(/C=N/N2CCCCC2)cc1	-5.9	-7.4	·	4.0	2.5	-3.4	·	·
